Assay results published in ChEMBL document CHEMBL1154711, “Original quinazoline derivatives displaying antiplasmodial properties” (Eur J Med Chem, 2010).
pIC50: −log10 of the molar value.

Legend:
Plasmodium falciparum = experiment: Antiplasmodial activity against chloroquine-resistant Plasmodium falciparum W2 infected in human erythrocyte after 48 hrs by flow cytometry; type: functional, organism-based; conditions: for pIC50: Plasmodium falciparum, W2, 48 h, read-out: IC50
How it was run: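 W2 strain (chloroquine-, pyrimethamine- and proguanil-resistant) kept in RPMI 1640 with 25 mM HEPES, 25 mM NaHCO3 and 10% A+ human serum. Cultures held at 37 °C under 10% O2, 6% CO2, 84% N2. Assay wells at 2% haematocrit; compounds added in DMSO or water. Incubated 48 h with no medium change. Infected erythrocytes counted by hydroethidine flow cytometry. IC50 taken from three independent experiments.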

[1] = Selectivity index, ratio of IC50 for human K562 cells to IC50 for chloroquine-resistant Plasmodium falciparum W2
K562 = experiment: Cytotoxicity against human K562 cells after 72 hrs by flow cytometry; type: functional, cell-based; conditions: for pIC50: Homo sapiens, K562, 72 h, read-out: IC50; for IC50: k562
How it was run: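 Cells were treated with a concentration range for 72 h at 37 °C, 6% CO2, with solvent and doxorubicin controls, and wells were checked for precipitate. Cells were stained with propidium iodide and live cells counted by flow cytometry. IC50 is the concentration giving a 50% decrease in proliferation versus control, from nonlinear regression of dose–response curves, mean of three independent experiments.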

[2] = Selectivity index, ratio of IC50 for human HepG2 cells to IC50 for chloroquine-resistant Plasmodium falciparum W2
HepG2 = experiment: Cytotoxicity against human HepG2 cells after 72 hrs by MTT assay; type: cell-based; conditions: for pIC50: Homo sapiens, HepG2, 72 h, read-out: IC50; for IC50: hepg2
How it was run: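 Cells in RPMI with 10% FBS, glutamine and penicillin/streptomycin were grown 24 h at 37 °C, 6% CO2, then exposed to a concentration range for 72 h. Wells were checked microscopically for precipitate. MTT (5 mg/mL in PBS) was added in serum-free medium for 2 h, formazan dissolved in DMSO, and absorbance read at 570 nm (630 nm reference). Viability is % of untreated control; the 50% cytotoxic concentration comes from the dose–response curve, mean of three experiments.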

Toxoplasma gondii = experiment: Antitoxoplasmic activity against Toxoplasma gondii PRU-betaGal tachyzoite after 96 hrs by colorimetric microtiter assay; type: functional, organism-based
How it was run: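 Confluent HFF monolayers (10⁴ cells seeded per well) in phenol red-free RPMI 1640 with 10% FCS and glutamine/penicillin–streptomycin were infected with 2×10³ tachyzoites per well for 3 h at 37 °C, 6% CO2. Compounds in DMSO (<0.5% v/v) were added in triplicate for 96 h. CPRG was then added for 24 h and β-galactosidase read at 570/630 nm, blanked on uninfected wells. IC50 from three independent experiments.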

Leishmania donovani = experiment: Antileishmanial activity against GFP-transfected Leishmania donovani HOM/IN/01/2001 promastigotes after 72 hrs; type: functional, organism-based; conditions: HOM/IN/01/2001, 72 h
How it was run: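 GFP-expressing promastigotes at 10⁵ parasites/mL in medium with 10% FCS and G418, exposed in duplicate to a concentration range of compounds in DMSO (final <0.5% v/v) for 72 h at 27 °C. DMSO and amphotericin B controls were included. Growth was read by flow cytometry (488 nm argon laser, green FL1 fluorescence). The IC50 is the 50% growth decrease, from three independent experiments.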

Row | SMILES | pIC50 (Plasmodium falciparum) | Ratio IC50 [1] | pIC50 (K562) | Ratio IC50 [2] | pIC50 (HepG2) | pIC50 (Toxoplasma gondii) | pIC50 (Leishmania donovani) | IC50 (Plasmodium falciparum) | IC50 (K562) | IC50 (HepG2)
1 | Cc1ccc(S(=O)(=O)Cc2nc(Nc3ccccc3Cl)c3ccccc3n2)cc1 | 4.85 | 1.7 | 4.62 | >3.6 | < 4.30 |  |  |  |  | 
2 | Cc1ccc(S(=O)(=O)Cc2nc(Nc3ccc(F)cc3)c3cc([N+](=O)[O-])ccc3n2)cc1 | 5.66 | >57 | < 3.90 | >23 | < 4.30 | < 4.60 | < 4.60 |  |  | 
3 | CC(C)=Cc1nc(Nc2cccc(Br)c2)c2cc([N+](=O)[O-])ccc2n1 | 5.12 | >8 | < 4.21 | >2 | < 4.82 |  |  |  |  | 
4 | Cc1ccc(S(=O)(=O)Cc2nc(Nc3cccc(Br)c3)c3cc([N+](=O)[O-])ccc3n2)cc1 |  |  |  |  |  |  |  | ND(Insoluble) | ND(Insoluble) | ND(Insoluble)
5 | CC(C)=Cc1nc(Nc2ccccc2)c2cc([N+](=O)[O-])ccc2n1 | 4.77 | >7 | < 3.90 | 2.9 | 4.30 |  |  |  |  | 
6 | Cc1ccc(S(=O)(=O)Cc2nc(Nc3cccc(C(F)(F)F)c3)c3cc([N+](=O)[O-])ccc3n2)cc1 | 6.02 | >131 | < 3.90 | >105 | < 4.00 | < 4.60 | 4.62 |  |  | 
7 | Cc1ccc(S(=O)(=O)Cc2nc(Nc3cccc(C(F)(F)F)c3)c3ccccc3n2)cc1 | 4.82 | >1.7 | < 4.60 | >1.7 | < 4.60 |  |  |  |  | 
8 | CC(C)=Cc1nc(Nc2cccc(C(F)(F)F)c2)c2cc([N+](=O)[O-])ccc2n1 | 5.49 | >39 | < 3.90 | 31.3 | < 4.00 |  |  |  |  | 
9 | Cc1ccc(S(=O)(=O)Cc2nc(Nc3ccccc3)c3ccccc3n2)cc1 |  |  |  |  |  |  |  | ND(Insoluble) | ND(Insoluble) | ND(Insoluble)
10 | Cc1ccc(S(=O)(=O)Cc2nc(Nc3cccc(Cl)c3)c3cc([N+](=O)[O-])ccc3n2)cc1 | 5.89 | >96 | < 3.90 | >77 | < 4.00 | < 4.60 | 4.96 |  |  | 
11 | Cc1ccc(S(=O)(=O)Cc2nc(Nc3cccc(Br)c3)c3ccccc3n2)cc1 | 4.89 | >1.2 | < 4.82 | >1.2 | < 4.82 |  |  |  |  | 
12 | Cc1ccc(S(=O)(=O)Cc2nc(Nc3ccccc3)c3cc([N+](=O)[O-])ccc3n2)cc1 | 5.30 | >25 | < 3.90 | >5 | < 4.60 |  |  |  |  | 
13 | Cc1ccc(S(=O)(=O)Cc2nc(Nc3ccc(F)cc3)c3ccccc3n2)cc1 | 4.70 | >1 | < 4.70 | >0.75 | < 4.82 |  |  |  |  | 
14 | CC(C)=Cc1nc(Nc2ccc(F)cc2)c2cc([N+](=O)[O-])ccc2n1 | 5.25 | >11 | < 4.21 | 4.8 | 4.57 |  |  |  |  | 
15 | C[C@@H]1[C@H](O)[C@@H](C)/C=C/C=C/C=C/C=C/C=C/C=C/C=C/[C@H](O[C@@H]2O[C@H](C)[C@@H](O)[C@H](N)[C@@H]2O)C[C@@H]2O[C@](O)(C[C@@H](O)C[C@@H](O)[C@H](O)CC[C@@H](O)C[C@@H](O)CC(=O)O[C@H]1C)C[C@H](O)[C@H]2C(=O)O [AMPHOTERICIN B] |  |  |  |  |  |  | 7.22 |  |  | 
16 | COc1cccc2c1C(=O)c1c(O)c3c(c(O)c1C2=O)C[C@@](O)(C(=O)CO)C[C@@H]3O[C@H]1C[C@H](N)[C@H](O)[C@H](C)O1 [DOXORUBICIN] |  |  |  |  | 6.70 |  |  |  |  | 
17 | C[C@H]1c2cccc(O)c2C(=O)C2=C(O)[C@]3(O)C(=O)C(C(N)=O)=C(O)[C@@H](N(C)C)[C@@H]3[C@@H](O)[C@@H]21.O [DOXYCYCLINE] |  | 2.3 |  | 3.1 |  |  |  |  |  | 
18 | CCc1nc(N)nc(N)c1-c1ccc(Cl)cc1 [PYRIMETHAMINE] |  |  |  |  |  | 5.82 |  |  |  | 
